Source: ChEMBL document CHEMBL3526139, “Clinical pharmacokinetics, metabolism, and drug-drug interaction of carfilzomib” (Drug Metab Dispos, 2013)

Tests used:
Cytochrome P450 3A = Cytochrome P450 3A (Homo sapiens, UniProt P08684+P20815+Q9HB55+P24462); assay: Time-dependent inhibition of CYP3A in human liver microsomes assessed as testosterone 6-hydroxylation using testosterone as substrate by LC-MS/MS analysis in presence of NADPH; format: ADME
Method in brief: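 Pooled HLM (16 donors) given carfilzomib 0.01–10 µM in duplicate at 37°C with a 30-min preincubation before probe substrate was added. Substrate was set near Km (testosterone Km 100 µM; midazolam Km 3.8 µM). Protein was 0.1 mg/mL, or 0.05 mg/mL with midazolam. Metabolite formation was read by LC-MS/MS after 5 min and expressed relative to 0.5% acetonitrile controls to give IC50.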

Cytochrome P450 3A4 = Cytochrome P450 3A4 (Homo sapiens, UniProt P08684); assay: Decrease in CYP3A4 activity in human hepatocytes assessed as 6-betahydroxytestosterone formation using testosterone as substrate at 2.5 uM incubated for 3 days prior to substrate challenge for 30 mins by LC-MS/MS analysis; format: ADME, cell-based, Hepatocyte; conditions: 0.5 h
Chain of Cytochrome P450 3A4 (P08684 whole entry): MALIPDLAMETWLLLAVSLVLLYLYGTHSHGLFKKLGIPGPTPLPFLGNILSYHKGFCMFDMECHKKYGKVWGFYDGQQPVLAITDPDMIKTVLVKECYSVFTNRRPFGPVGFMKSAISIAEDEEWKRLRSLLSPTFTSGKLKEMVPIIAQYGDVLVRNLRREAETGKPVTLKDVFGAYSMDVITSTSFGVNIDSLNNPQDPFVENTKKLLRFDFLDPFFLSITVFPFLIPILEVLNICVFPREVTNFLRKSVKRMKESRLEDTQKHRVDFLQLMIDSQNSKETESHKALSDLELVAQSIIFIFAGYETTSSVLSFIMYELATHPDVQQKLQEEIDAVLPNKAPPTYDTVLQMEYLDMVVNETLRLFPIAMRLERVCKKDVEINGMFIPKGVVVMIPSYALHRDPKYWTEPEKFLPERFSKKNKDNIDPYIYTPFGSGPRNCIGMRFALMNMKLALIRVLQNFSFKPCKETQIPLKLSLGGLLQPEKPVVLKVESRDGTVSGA
Method in brief: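 Hepatocytes from 3 donors were plated on collagen I and cultured 2 days, then treated 3 days with carfilzomib (0.1–2.5 µM), 0.08% DMSO, rifampicin 20 µM or β-naphthoflavone 20 µM, renewed daily. Cells were then incubated in serum-free medium in triplicate with testosterone 200 µM (CYP3A, 30 min, 6β-hydroxytestosterone) or phenacetin 100 µM (CYP1A2, 60 min, acetaminophenol). Products were measured by LC-MS/MS and expressed relative to DMSO.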

[1] = Plasma clearance in human patient with relapsed solid tumor at 20 mg/m'2, iv administered over 2 to 10 mins on days 1, 2, 8, 9, 15 and 16 of 28-day cycle measured on day 1 of cycle 1 by LC-MS/MS analysis; format: ADME, organism-based
Method in brief: (§1)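 Patients with relapsed solid tumors (n=3) received carfilzomib IV at 20 mg/m2. Plasma was sampled on Days 1 and 16 of Cycle 1 before dosing, at end of administration, and at 5, 15, 30 min and 1, 2, 4 h after. Samples underwent solid phase extraction and LC-MS/MS with d10-carfilzomib internal standard over 0.100–200 ng/mL. Parameters were derived noncompartmentally (constant IV infusion model) from actual elapsed time from infusion start.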

Cytochrome P450 2C8 = target: T1, Cytochrome P450 2C8 (Homo sapiens, UniProt P10632); assay: Drug metabolism in pooled human hepatocytes assessed as disapperance rate at 1 uM by LC-MS/MS analysis in presence of 30 uM CYP2C8 inhibitor montelukast; format: ADME, cell-based, Hepatocyte
T1 sequence (P10632 whole entry): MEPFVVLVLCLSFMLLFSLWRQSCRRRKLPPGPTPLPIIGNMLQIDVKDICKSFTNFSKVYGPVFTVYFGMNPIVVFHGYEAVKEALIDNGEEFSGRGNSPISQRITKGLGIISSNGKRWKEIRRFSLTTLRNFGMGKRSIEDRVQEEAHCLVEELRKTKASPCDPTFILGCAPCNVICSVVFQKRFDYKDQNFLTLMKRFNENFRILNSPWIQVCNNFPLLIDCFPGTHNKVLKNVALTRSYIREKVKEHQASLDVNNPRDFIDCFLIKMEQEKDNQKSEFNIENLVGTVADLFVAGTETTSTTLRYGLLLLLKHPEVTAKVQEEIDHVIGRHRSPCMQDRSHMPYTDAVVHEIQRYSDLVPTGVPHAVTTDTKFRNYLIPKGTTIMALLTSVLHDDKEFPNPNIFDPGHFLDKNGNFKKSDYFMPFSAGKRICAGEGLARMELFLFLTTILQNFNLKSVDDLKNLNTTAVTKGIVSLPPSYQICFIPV
Method in brief: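 Pooled human hepatocytes in suspension (~0.5 x 10^6 viable cells/mL) were incubated with 1 µM carfilzomib at 37°C under 5% CO2, with or without isoform-selective CYP chemical inhibitors. Reactions were quenched with acetonitrile at 0, 15, 30, 60 and 120 min. Carfilzomib was quantified by non-validated LC-MS/MS after protein precipitation.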

Cytochrome P450 2D6 = Cytochrome P450 2D6 (Homo sapiens, UniProt P10635); assay: Inhibition of CYP2D6 in human liver microsomes using dextromethorphan as substrate after 5 mins by LC-MS/MS analysis; format: ADME
Chain of Cytochrome P450 2D6 (P10635 whole entry): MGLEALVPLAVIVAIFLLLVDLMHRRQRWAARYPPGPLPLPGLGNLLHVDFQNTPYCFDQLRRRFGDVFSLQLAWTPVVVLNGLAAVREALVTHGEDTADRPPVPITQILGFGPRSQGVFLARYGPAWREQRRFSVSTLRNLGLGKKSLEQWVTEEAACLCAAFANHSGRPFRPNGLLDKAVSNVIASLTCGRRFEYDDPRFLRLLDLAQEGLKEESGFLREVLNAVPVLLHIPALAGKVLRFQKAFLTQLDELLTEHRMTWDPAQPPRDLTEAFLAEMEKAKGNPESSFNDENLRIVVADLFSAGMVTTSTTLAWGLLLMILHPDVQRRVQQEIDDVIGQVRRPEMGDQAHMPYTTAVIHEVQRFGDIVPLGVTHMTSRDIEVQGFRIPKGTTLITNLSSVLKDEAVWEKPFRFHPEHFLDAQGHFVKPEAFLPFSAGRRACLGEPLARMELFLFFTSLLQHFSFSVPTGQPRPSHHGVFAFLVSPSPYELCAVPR
Method in brief: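 Pooled HLM from 16 donors were incubated at 37°C in duplicate with carfilzomib 0.01–10 µM and probe substrate at about its Km. Substrates were phenacetin, amodiaquine, diclofenac, S-mephenytoin, dextromethorphan, testosterone and midazolam. Protein was 0.1 mg/mL, or 0.05 mg/mL with midazolam. Reactions ran 5 min without preincubation, then were quenched with acetonitrile. Metabolites were measured by LC-MS/MS relative to 0.5% acetonitrile controls.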

Plasma [2] = assay: Drug metabolism in plasma of human multiple myeloma patient assessed as morpholino-hPhe-Leu metabolite formation at 15 mg/m'2, iv administered as single dose measured within first 30 mins after end of drug infusion by LC-MS/MS analysis; format: ADME, organism-based; conditions: in vivo, 0.5 h
Method in brief: (§2)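 Patients with multiple myeloma received a single 15 mg/m2 carfilzomib dose. Plasma was sampled pre-dose, at end of infusion, at 5, 15, 30 min and at 1, 1.5, 2, 4, 6, 24 h. Samples were protein-precipitated and analyzed by LC-MS/MS (metabolites 0.500–500 ng/mL) with deuterated internal standards.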

CYP3A = CYP3A (Homo sapiens, UniProt P08684+P20815+P24462+Q9HB55); assay: Time-dependent inhibition of CYP3A in human liver microsomes assessed as midazolam 1'-hydroxylation using midazolam as substrate by LC-MS/MS analysis; format: ADME; conditions: probe midazolam (1'-hydroxylation)
Method in brief: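 Pooled HLM (16 donors, mixed sex), 37°C, duplicate. IC50: carfilzomib 0.01–10 µM preincubated 30 min, then midazolam near Km (3.8 µM) at 0.05 mg/mL protein, 5 min, LC-MS/MS, relative to 0.5% acetonitrile control. KI/kinact: 0–8 µM preincubated 0–30 min with 1.25 mg/mL HLM plus NADPH-generating system, diluted 25-fold, midazolam 40 µM for 5 min.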

[3] = Half life in human patient with relapsed solid tumor at 20 mg/m'2, iv administered on days 1, 2, 8, 9, 15 and 16 of 28-day cycle over 2 to 10 mins measured on day 1 of cycle 1 by LC-MS/MS analysis; format: ADME, organism-based; conditions: in vivo; method in brief: as §1
[4] = Plasma clearance in human patient with relapsed solid tumor at 20 mg/m'2, iv administered on days 1, 2, 8, 9, 15 and 16 of 28-day cycle over 2 to 10 mins measured on day 16 of cycle 1 by LC-MS/MS analysis; format: ADME, organism-based; method in brief: as §1
Plasma [5] = assay: Drug metabolism in plasma of human multiple myeloma patient assessed as morpholino-hPhe-Leu-Phe-Leu-diol metabolite formation at 15 mg/m'2, iv administered as single dose measured within first 30 mins after end of drug infusion by LC-MS/MS analysis; format: ADME, organism-based; conditions: in vivo, 0.5 h; method in brief: as §2
Plasma [6] = assay: Drug metabolism in plasma of iv dosed human patient with relapsed and refractory hematological malignancies assessed as morpholino-hPhe-Leu metabolite formation administered on days 1, 2, 8, 9, 15 and 16 of 28-day cycle over 2 to 10 mins by LC-MS/MS analysis; format: ADME, organism-based; conditions: in vivo

- inhibition (INH) (Cytochrome P450 3A): Active
- inhibition (INH) (Cytochrome P450 3A4): 45%
- clearance [1]: 2430 mL/min
- Drug metabolism (Cytochrome P450 2C8): 0.014 min⁻¹
- IC50 (Cytochrome P450 2D6): > 10 µM
- Drug metabolism (Plasma [2]): metabolite_detected
- Ki (CYP3A): 11 µM
- kinact (CYP3A): 0.00167 s⁻¹
- half-life [3]: 1 h
- clearance [4]: 2270 mL/min
- Drug metabolism (Plasma [5]): metabolite_detected
- Drug metabolism (Plasma [6]): metabolite_detected
SMILES: CC(C)C[C@H](NC(=O)[C@H](CCc1ccccc1)NC(=O)CN1CCOCC1)C(=O)N[C@@H](Cc1ccccc1)C(=O)N[C@@H](CC(C)C)C(=O)[C@@]1(C)CO1 [CARFILZOMIB]
